Only some compounds are listed: those with a hit (about 1.9% of all), similar ones and a draw of the others.
PLCg1 inh – blocks human PLC-gamma1 enzyme activity; P19174; purified PLC-gamma1, fluorogenic substrate, fluorescence; inhibition, % at 12.2 µM; hit rate 0.84% among 370,000; AID 720700
PLC-beta3 inh – inhibitors of human phospholipase C beta3 | Purified PLC-beta3, fluorogenic substrate, fluorescence | inhibition, % at 12.2 µM | hit rate 0.18% among 370,000 | Q01970; in the data active means inhibition above about 11%;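 further: 0% = median of compound wells on plate and 100% = full blocker control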
sPLA2-III inh – Inhibits HGIII-sPLA2 liposome hydrolysis, primary screen; Q9NZ20; QFRET BODIPY PC-A2 liposome hydrolysis, fluorescence; inhibition, % at 12.2 µM; hit rate 0.56% among 370,000; AID 743126;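 active means inhibition above mean plus 3 SD of compounds lying within the high and low control bounds, cut at about 19% in these data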;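 further: 0% = median of test compound wells and 100% = no enzyme DMSO wells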
Tb MetRS inh – Trypanosoma brucei MetRS inhibition; purified T. brucei MetRS, ATP depletion, Kinase-Glo luminescence; inhibition, % at 11.9 µM; hit rate 0.4% among 360,000;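 active means inhibition above a per-plate cutoff of the control wells' mean inhibition plus 3 SD, cut at about 5.5% in these data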;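 further: 0% = DMSO wells median and 100% = median of wells with control inhibitor compound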
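Material: T. brucei methionyl-tRNA synthetase, purified; reagent: substrates ATP, L-methionine and bulk Escherichia coli tRNA; dosing: 11.9 µM single point; timing: 15 min plus 2 h at 25 °C; detection: luminescence of leftover ATP; evaluation: % inhibition; control set: DMSO-only wells as low control; replicates: singlicate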
PLCgamma1 ctr – PLC-gamma1 inhibition, counter-screen for PLC-beta3 hits; purified PLC-gamma1, fluorogenic substrate, fluorescence; hit rate 3.1% among 3,300; shares compounds with PLCg1 inh; inhibition, % at 12.3 µM
PLCbeta3 conf – human PLC-beta3 inhibition, confirmation; shares compounds with PLCg1 inh; purified PLC-beta3, fluorogenic substrate fluorescence; inhibition, % at 12.3 µM; hit rate 1% among 3,300; in the data active means inhibition above about 11%
* = called active by the depositor; nt = no result shown. Unless noted, no stated cut-off is given here; in the data, active means inhibition above about 9.5%; inactive means the rest.

SMILES | PLCg1 inh | PLC-beta3 inh | sPLA2-III inh | Tb MetRS inh | PLCgamma1 ctr | PLCbeta3 conf
C[C@@H]1COc2cc(Br)ccc2S(=O)(=O)N1Cc1cn(CC2CCCCC2)nn1 | 1 | 0 | 2 | nt | nt | nt
CCC1CCCCN1C(=O)c1ccccc1OC1CCN(S(C)(=O)=O)CC1 (stereo not given) | -2 | -5 | -3 | -1 | nt | nt
CC(C)OC(=O)c1ccc(N2C(=O)C3CC=CCC3C2=O)cc1 (stereo not given) | -1 | 1 | -9 | 0 | nt | nt
O=C(CSc1nnc(-c2cnccn2)n1-c1ccccc1)Nc1ccc2c(c1)OCCO2 | 0 | 2 | 4 | nt | nt | nt
COc1ccc(C)cc1S(=O)(=O)N(CC(=O)N1CCCC1)c1ccc(C)cc1 | -1 | -3 | 4 | 0 | nt | nt
O=C(c1cc2cc([N+](=O)[O-])ccc2oc1=O)N1CCOCC1 | -1 | 4 | 0 | 0 | nt | nt
CC(C)N1CCCCC(NC(=O)COCc2ccccc2)C1=O (stereo not given) | -1 | -3 | 8 | nt | nt | nt
COC(=O)c1ccc(N2C(=O)C3CC=CC(C)C3C2=O)cc1 (stereo not given) | 10* | 4 | 0 | -1 | -4 | -2
Clc1cccc2sc(N3CCCCC3)nc12 | 1 | 1 | -2 | 1 | nt | nt
COc1ccc(N2C(=O)C3C(C2=O)C3(c2ccccc2)c2ccccc2)cc1 (stereo not given) | 12* | -1 | -6 | 0 | -3 | -5
C=CCn1c(SCC(=O)Nc2cccnc2Cl)nnc1-c1ccc(Cl)cc1 | 1 | 0 | 11 | -1 | nt | nt
CC(NC(=O)c1ccco1)c1nc(-c2ccccc2)no1 (stereo not given) | -1 | -4 | -2 | 0 | nt | nt
COC(=O)C[C@H]1CC[C@H]2[C@H](COc3ccc(NC(=O)C4CCOCC4)cc3C(=O)N2C)O1 | 6 | 3 | 17 | nt | nt | nt
N#CCOc1nc(N2CCOCC2)nc(N2CCOCC2)n1 | 10.0* | -2 | 11 | 0 | 0 | -4
COC(=O)Cn1cnc2sc(C)c(S(=O)(=O)N3CCN(c4ccccc4OC)CC3)c2c1=O | 10* | 10 | 12 | 0 | -1 | -3
Cc1ccccc1CS(=O)(=O)Cc1ccc(C(=O)Nc2c(C)cccc2C)o1 | -1 | 0 | -3 | nt | nt | nt
O=C(COc1ccccc1)N1CCN(c2ccc([N+](=O)[O-])c(N3CCCCC3)c2)CC1 | 12* | 3 | -8 | -1 | 0 | 3
COc1ccc2nc(NC(=O)C3CCCN(S(=O)(=O)c4cccc5nonc45)C3)sc2c1 (stereo not given) | 10* | -3 | -2 | -2 | 0 | -9
Cc1ccc(CCN2CC(C(=O)NCc3cccnc3)CC2=O)cc1 (stereo not given) | 12* | 7 | 5 | 0 | -2 | -1
COC(=O)c1cc(-c2cccc(C(C)C)c2)c(=O)n2c1CCC2 | -11 | -16 | 2 | nt | nt | nt
O=C(Nn1c(SCc2cccc([N+](=O)[O-])c2)nc2ccccc2c1=O)c1ccccc1 | 11* | 4 | -9 | 1 | -1 | 3
CCOC(=O)[C@@]12CCCC3=C1N(CCC3)C(=O)[C@H]2CC(=O)NCc1cccc(C(F)(F)F)c1 | 2 | 4 | -1 | nt | nt | nt
CCOc1cc(/C=N/NC(=O)N/N=C/c2ccc(O)c(OCC)c2)ccc1O | 6 | 13* | -13 | nt | 4 | -2
CCOC(=O)C1(C)CCN1C(=O)c1ccc(C)cc1 (stereo not given) | 9.8* | 16* | 11 | 0 | -2 | 2
Fc1ccccc1NC(=S)N1CCN(c2ccccn2)CC1 | 10* | 8 | 7 | 0 | -7 | -1
SMILES | PLCg1 inh | PLC-beta3 inh | sPLA2-III inh | Tb MetRS inh | PLCgamma1 ctr | PLCbeta3 conf
O=C(NC1CCCCCCC1)c1ccco1 | 11* | 8 | 7 | -1 | -1 | 1
COc1ccc(NC(=S)Nc2cc(C)[nH]n2)cc1Cl | 0 | -6 | 19 | -1 | nt | nt
CC(C)(C)c1cnnn1-c1ccc(NC(=O)c2ccc3c(c2)OCO3)cc1 | 1 | 2 | -12 | 0 | nt | nt
Cc1cc2c(nc1C)CCCN2S(=O)(=O)c1cccs1 | -4 | -2 | 1 | nt | nt | nt
Clc1cc(Cl)c2nc(N3CCCC3)sc2c1 | 12* | -1 | 14 | 0 | -7 | -7
O=S1(=O)CC2c3ccccc3CN2CN1Cc1ccccc1 (stereo not given) | -7 | -12 | 10 | nt | nt | nt
CCOC(=O)c1c(C)[nH]c(C(=O)CSc2nnc(-c3ccncc3)n2CC)c1C | 1 | 3 | -17 | -1 | nt | nt
CN(C)c1nc(Nc2ccccc2)nc(Oc2ccc(=O)[nH]n2)n1 | 4 | 3 | 5 | 0 | nt | nt
CCOc1ccc(CCNC(=O)CS(=O)Cc2nc(-c3ccccc3Cl)oc2C)cc1OCC (stereo not given) | 2 | -5 | -2 | -1 | nt | nt
CCN(CCNC(=O)c1ccc(CSc2nc3ccncc3[nH]2)cc1)c1ccccc1 | 2 | 3 | -27 | 0 | nt | nt
O=C(NCc1ccccc1)c1onc(CSc2ccc(Cl)cc2)c1C(=O)NCc1ccccc1 | 3 | 3 | 8 | 0 | nt | nt
Cc1[nH]c2ccccc2c1CC(=O)Nc1ccc(Nc2cccnc2)c(-c2ccc(-c3ccccc3)cc2F)c1 | -50 | -64 | -1 | nt | nt | nt
Cn1nnnc1SCCNCc1cccc2ccccc12 | 0 | -137 | 4 | 0 | nt | nt
Cc1ccc(C(=O)NC(C)CCc2ccccc2)cc1[N+](=O)[O-] (stereo not given) | 13* | 3 | -11 | 0 | -2 | -2
O=C(COC(=O)c1cccs1)NCc1ccc2c(c1)OCO2 | 10* | 2 | -4 | -1 | -6 | -3
COc1cc(C)c(C)cc1S(=O)(=O)N1CCN(Cc2ccc3c(c2)OCO3)CC1 | 10* | 11* | -22 | 0 | -4 | -1
COCCCN1C(=O)[C@H](CC(=O)NCc2ccc(OC)c(OC)c2)[C@]2(C(=O)OC)CCCCC=C12 | 1 | 3 | -1 | nt | nt | nt
COc1ccc(CN(C)S(=O)(=O)c2ccc3c(c2)OCCO3)cc1 | 12* | -2 | -16 | 0 | -4 | -5
C[C@]12CCC(O)CC1=CCC1C2CC[C@]2(C)/C(=N\NC(N)=S)CCC12 (stereo not given in full) | 12* | -3 | 12 | -1 | -3 | -1
Cn1nnnc1SCCNC/C=C/c1ccccc1 | 8 | 13* | 7 | 0 | -5 | 0
CS(=O)(=O)N(CC(=O)Nc1ccccc1C(=O)N1CCCC1)c1ccc2c(c1)OCO2 | 9.6* | 3 | 8 | 0 | 8 | 0
Cc1ccc(NC(=S)N2CCN(c3ccccn3)CC2)cc1C | 11* | 0 | 18 | 0 | -1 | 2
COc1ccc(S[C@]2(C(=O)N3CCN(c4ncccn4)CC3)CC(=O)N(c3ccccc3)[C@@H]2c2ccc(OC)cc2)cc1 | 2 | -1 | -7 | nt | nt | nt
Cc1[nH]nc2c1C(c1cccc(C(F)(F)F)c1)NC2=O (stereo not given) | 2 | -1 | -2 | nt | nt | nt

From PubChem
